In the library only some 2.1% were active in any assay of this set; here they are far more common.
cardiac RTF act = cardiac RTF calcium sensitization. hit rate 0.24% among 340,000. P19429+P45379. IANBD-labeled TnC RTF fluorescence at EC20 calcium; 0% EC20 calcium, 100% full calcium. activation, % at 7.2 µM;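 active means activation above the mean over all tested compounds plus 3 SD, cut at about 30% in these data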;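 further: rise in fluorescence read as greater calcium sensitivity of cardiac thin filaments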
RTF Ca sens inh = cardiac RTF calcium desensitization | IANBD-labeled cardiac RTF, Ca2+ fluorescence | inhibition, % at 7.15 µM | AID 493244 | hit rate 0.12% among 340,000 | P19429+P45379;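 active means inhibition above the mean inhibition of all tested compounds plus 3 SD, cut at about 17% in these data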;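 further: assay run at fixed EC70 calcium of 1.6 mM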
Efflux pump inh = inhibitors of Candida antifungal efflux pumps expressed in yeast. hit rate 0.44% among 330,000. S. cerevisiae Candida pump triplex, Nile Red efflux. inhibition, % at 10 µM;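 active means plate passing quality check with inhibition over a set limit, or well fluorescence over plate mean plus 4 SD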;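 further: Nile Red retained in pooled yeast measured as flow cytometry median fluorescence; 0% = buffer negative control and 100% = Enniatin B positive control; higher means more Nile Red kept so more efflux inhibition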
ARNT TACC3 PPI = ARNT/TACC3 interaction disruption | Q9Y6A5 | AlphaScreen His-ARNT PAS-B/GST-TACC3 binding, luminescence; TACC3 fragment carries E629A point mutation | inhibition, % at 9.99 µM | hit rate 0.66% among 390,000 | AID 623870;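 active means mean inhibition of replicates at least 50% and at least half of replicates each reaching 50%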;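 further: 0% = complete ARNT plus TACC3 wells and 100% = ARNT alone without TACC3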
UCH37 DUB inh = blocks the human deubiquitinase UCH37. purified proteasome/UCH37, Ub-AMC cleavage fluorescence. inhibition, % (no concentration beside the values). hit rate 0.33% among 330,000. AID 588478;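 active means mean inhibition over replicate wells above about 20%, limit read from the data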;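 further: 0% = compound-free wells with enzyme and 100% = wells lacking proteasome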
Target sequence (Q9Y5K5 whole entry, looked up): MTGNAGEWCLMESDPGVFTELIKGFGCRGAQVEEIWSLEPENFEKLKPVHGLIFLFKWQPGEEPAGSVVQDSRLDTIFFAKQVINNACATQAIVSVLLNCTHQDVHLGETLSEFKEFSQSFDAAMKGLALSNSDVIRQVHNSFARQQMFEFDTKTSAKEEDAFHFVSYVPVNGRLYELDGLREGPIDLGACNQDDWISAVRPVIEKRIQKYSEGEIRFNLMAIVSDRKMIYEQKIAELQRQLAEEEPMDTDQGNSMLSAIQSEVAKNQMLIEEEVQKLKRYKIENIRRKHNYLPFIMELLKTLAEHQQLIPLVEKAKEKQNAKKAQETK
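assay system = human UCH37 enzyme supplied as purified proteasome complex | amount = proteasome at 0.15 nM in the dispensed enzyme solution | schedule = 30 min compound-proteasome preincubation then 25 min substrate reaction, room temperature | measured by = fluorescence, ex 355 nm, em 460 nm | benchmarks = no-proteasome wells (full inhibition) and compound-free wells (no inhibition)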
SUMO Mot1 rescue = blocks SUMOylation pathway, rescuing yeast Mot1-301 growth; S. cerevisiae Mot1-301 growth rescue, ATP luminescence, 38.5C; percent above DMSO median, 100 means doubled; growth rescue, % at 18.8 µM; hit rate 1% among 320,000;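 active means every valid replicate shows activation above 250% relative to neutral control wells; inactive means the rest, any valid replicate at or below 250%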;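 further: OY570 slx delta 5 strain wells were the positive control but not used for scaling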
RTF Ca inh conf = confirmation of inhibitors of cardiac thin filament calcium sensitivity | shares compounds with RTF Ca sens inh | reconstituted cardiac thin filaments, calcium sensitivity fluorescence | inhibition, % at 7.15 µM | hit rate 8% among 360 | AID 504635; in the data active means inhibition above about 18%
* = called active by the depositor; . = not tested or not shown.

SMILES	cardiac RTF act	RTF Ca sens inh	Efflux pump inh	ARNT TACC3 PPI	UCH37 DUB inh	SUMO Mot1 rescue	RTF Ca inh conf
COc1ccc(C(=O)Nc2ccc(C)cc2C(=O)c2ccccc2)c(OC)c1	8	17*	0	-32	3	-5	-2
Cn1c(Cn2cnc([N+](=O)[O-])n2)nnc1SCC(=O)Nc1ccccc1	-1	17*	0	-6	.	31	-1
CC(C)N1CCN(C(=O)c2ccc(OC3CCN(CCc4ccccc4)CC3)cc2)CC1	7	1	0	0	1	-17	.
COc1ccc(-c2cc(-c3ccc(OC)cc3)[nH]n2)cc1	4	17*	0	-3	2	-10	1
O=C(NCO)c1cccnc1	3	-3	.	0	.	.	.
O=C1/C(=C/c2cccs2)COc2ccccc21	-7	18*	0	6	5	-19	-3
O=C1N[C@@H](Cc2cnc[nH]2)C(=O)N2CCC[C@@H]12	3	17*	0	11	2	121	-2
NC(=S)Nc1nc2ccccc2s1	-6	19*	0	-10	6	-7	-5
COC(=O)N/N=C(\C)c1ccc(OC(F)F)cc1OC(F)F	1	17*	0	-3	.	-11	-6
C[C@H]1CN=C(Nc2ccccc2)N1CCCC1CCCC1	1	19*	0	-2	4	582	-2
O=C(O[C@@H]1OC2COC(=O)c3cc(O)c(O)c(O)c3-c3c(cc(O)c(O)c3O)C(=O)O[C@@H]([C@H]1O)[C@@H]2O)c1cc(O)c(O)c(O)c1	-60	130*	0	16	.	-12	167*
O=c1cc2c(=O)oc3cc(O)c(O)oc3c2c(O)c1O	-51	87*	.	13*	16	.	68*
CCOC(=O)c1c(N=Cc2cc(C)ccc2O)sc2c1CCN(C)C2	.	.	.	.	4	.	.
O=C(NN=Cc1ccc2c(c1)OCO2)/C(=C/c1ccc2c(c1)OCO2)NC(=O)c1ccccc1	.	.	.	.	-8	.	.
O=S(=O)(c1ccc2ncn(O)c2c1)N1CCOCC1	-2	22*	0	-1	0	-4	-9
CCCCCCCCCCCCCCCC(=O)OC(CC(=O)O)C[N+](C)(C)C (centres undefined)	5	18*	0	4	11	.	-5
O=S(=O)(N=S1CC=CCN1S(=O)(=O)c1ccccc1)c1ccccc1 (centres undefined)	.	.	.	.	19	.	.
Fc1ccccc1CSc1ccc(-c2ccco2)nn1	-5	19*	0	-1	0	-5	-2
N=c1c(C(=O)NCc2ccco2)cc2c(=O)n3ccccc3nc2n1CCc1ccccc1	-2	12	0	35	-52	11	.
CCOC(=O)N/N=C(\C)c1ccc(OC(F)F)cc1OC(F)F	-1	10	0	.	.	2	.
Brc1ccc(C2=CSC3=NCCN23)cc1	1	-11	0	-26	2	-10	.
COc1ccccc1CNC(=O)CSc1ccc(C)cc1	3	1	0	-4	1	.	.
Cc1ccn2c(Nc3ccccc3)c(-c3ccccn3)nc2c1	-4	-4	0	43	-6	-21	.
O=[N+]([O-])c1ccc(C2CCCCC2=NOCc2ccc(F)cc2)c([N+](=O)[O-])c1 (centres undefined)	.	.	.	.	-1	.	.
Oc1ccc(-c2nc(-c3ccc(F)cc3)c(-c3ccncc3)[nH]2)cc1	2	20*	0	-4	-9	.	1
SMILES	cardiac RTF act	RTF Ca sens inh	Efflux pump inh	ARNT TACC3 PPI	UCH37 DUB inh	SUMO Mot1 rescue	RTF Ca inh conf
COc1cc(CC(=O)O)ccc1O	-1	18*	0	5	2	-3	-3
O=C(NCCCN1CCN(Cc2ccccc2)CC1)C1CCN(S(=O)(=O)N2CCC3(CC2)OCCO3)CC1	-6	18*	0	-6	3	-7	3
O=[N+]([O-])c1ccc(S(=O)(=O)NN=Cc2cccs2)cc1	.	.	.	.	-1	.	.
Cc1cc(C2=NNC(=NCCc3ccccc3)SC2)c(C)n1CC1CCCO1 (centres undefined)	4	-4	0	-7	2	108	.
O=c1c(O)cccc2cc(O)c(O)c(O)c12	-40	87*	0	25	13	-2	51*
NC(=O)CSc1oc(-c2ccco2)nc1S(=O)(=O)c1ccc(F)cc1	-3	18*	0	-3	4	67	-2
CC(C)NC(=O)CN1C(=O)c2cccc3cccc1c23	-7	-7	0	-5	-21	20	.
C(=Nn1cnnc1)c1nc2ccccc2[nH]1	.	.	.	.	-207	.	.
CC(=NNC(=O)C1CC1)c1cccc(NC(=O)c2cccc(Cl)c2)c1	.	.	.	.	0	.	.
COCCn1c(N)c(N(Cc2ccccc2)C(=O)COc2ccccc2F)c(=O)[nH]c1=O	-6	19*	0	.	2	-1	-5
COc1cc(C=NNc2ccc([N+](=O)[O-])cn2)cc(OC)c1O	.	.	.	.	7	.	.
Cc1nnc(SCC(=O)NCCN2C(=O)CSC2=O)n1-c1ccccc1	-5	23*	0	-1	-2	645	-1
O=C(Nc1cc(Cl)ccc1Cl)c1ccco1	2	-1	0	-11	1	7	.
O=C(NN=Cc1cccs1)c1cncc(Br)c1	.	.	.	.	6	.	.
CC(C)(C)OC(=O)CN1C(=O)S/C(=C\c2ccc(-c3cccc(C(=O)O)c3)o2)C1=O	.	.	0	.	.	7	.
COc1ccc(NC(=O)CC23CC4CC(CC(C4)C2)C3)cn1	0	17*	0	1	3	-18	2
Cc1ccc(NN=C(C#N)C(=O)c2ccsc2)cc1	.	.	.	.	6	.	.
